Experiment [1] concerns Plasma. Briefly: Antiplatelet activity against citreated rabbit platelet-rich plasma assessed as inhibition of thrombin-induced platelet aggregation at 150 uM by turbidimetric method. Type of experiment: functional. The note with it: Oryctolagus cuniculus. In outline:
(§1)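 PRP stirred at 900 rpm, 37 °C, 1 min; compound 150 µM or DMSO vehicle (0.5% v/v) added 1 min before agonist: ADP 5 µM, collagen 5 µg/mL, thrombin 2 nM or arachidonic acid 100 µM. Aggregation read turbidimetrically (Born method).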

The subject of experiment [2] is Plasma. Briefly: Antiplatelet activity against citreated rabbit platelet-rich plasma assessed as inhibition of collagen-induced platelet aggregation at 150 uM by turbidimetric method. It counts as functional. The following applies: Oryctolagus cuniculus. In a few lines: as §1
Experiment [3] deals with Plasma. The experiment is described as follows: Antiplatelet activity against citreated rabbit platelet-rich plasma assessed as inhibition of arachidonic acid-induced platelet aggregation at 150 uM by turbidimetric method. It counts as functional. The following applies: Oryctolagus cuniculus. In outline:
as §1

In experiment [4] the test system is Plasma. The experiment is described as follows: Antiplatelet activity against citreated rabbit platelet-rich plasma assessed as ADP-induced platelet aggregation at 150 uM by turbidimetric method. It counts as functional, Oryctolagus cuniculus. In a few lines:
as §1

The subject of experiment [5] is Plasma. The experiment is described as follows: Antiplatelet activity against citreated rabbit platelet-rich plasma assessed as thrombin-induced platelet aggregation at 150 uM by turbidimetric method. Type of experiment: functional, Oryctolagus cuniculus. In outline:
as §1

Experiment [6] deals with Plasma. Briefly: Antiplatelet activity against citreated rabbit platelet-rich plasma assessed as inhibition of ADP-induced platelet aggregation at 150 uM by turbidimetric method. It counts as functional. The following applies: Oryctolagus cuniculus. In outline:
as §1

Experiment [7] deals with Plasma. Briefly: Antiplatelet activity against citreated rabbit platelet-rich plasma assessed as collagen-induced platelet aggregation at 150 uM by turbidimetric method. Type of experiment: functional, Oryctolagus cuniculus. In a few lines:
as §1

In experiment [8] the test system is Mus musculus. The experiment is described as follows: Antithrombotic activity against thrombin-induced pulmonary thromboembolism in mouse model assessed as survival at 100 umol/kg, po after 15 mins. It counts as functional. The following applies: 0.25 h.

As a reminder, the inhibition is the change of the read-out against control, counted positive when it falls. `Cc1cc2c(cc1S(=O)(=O)Oc1cccc(C(=O)N/N=C\c3ccccc3)c1)OCO2`: the inhibition at 150 µM in experiment [1] was found to be 0%; in experiment [2], 42%; in experiment [3], 97%; in experiment [6], 0%. Further, the Activity in experiment [4] stood at 100%; in experiment [5] it was 100%; in experiment [7] it was 45.6%.

Consider `Cc1cc2c(cc1S(=O)(=O)Oc1cccc(C(=O)N/N=C\c3ccc(C(=O)O)cc3)c1)OCO2`, for which the inhibition at 150 µM in experiment [1] was 95%; in experiment [2], 0%; in experiment [3], 0%; in experiment [6], 0%. The Activity turned out to be 100% in experiment [4], 2.9% in experiment [5] and 100% in experiment [7]. In experiment [8], the survival at 100 µmol/kg came to 53.3%.

As to `Cc1cc2c(cc1S(=O)(=O)Oc1ccc(C(=O)N/N=C\c3ccc(C(=O)O)cc3)cc1)OCO2`, the inhibition at 150 µM was 100% in experiment [1], 25% in experiment [2], 90.8% in experiment [3] and 0% in experiment [6]. Besides, the Activity in experiment [4] is 100%; in experiment [5], 0%; in experiment [7] it was 59%. Also, the survival at 100 µmol/kg in experiment [8] was found to be 80%.

In the case of `Cc1cc2c(cc1S(=O)(=O)Oc1cccc(C(=O)N/N=C\c3ccncc3)c1)OCO2`, the inhibition at 150 µM in experiment [1] turned out to be 72.5%; in experiment [2], 25%; in experiment [3] it was 82%; in experiment [6], 0%. The Activity in experiment [4] is on record as 100%; in experiment [5], 16.4%; in experiment [7], 59%. In addition, the survival at 100 µmol/kg in experiment [8] was 33.3%.

For the compound `Cc1cc2c(cc1S(=O)(=O)Oc1cccc(C(=O)N/N=C\c3ccc(/C(N)=N\O)cc3)c1)OCO2`, the inhibition at 150 µM turned out to be 81% in experiment [1], 100% in experiment [2], 100% in experiment [3] and 36% in experiment [6]. Further, the Activity in experiment [4] is 58.7%; in experiment [5], 11.3%; in experiment [7] it was 0%.

With `Cc1cc2c(cc1S(=O)(=O)Oc1ccccc1C(=O)N/N=C\c1ccc(C(=O)O)cc1)OCO2`, the inhibition at 150 µM in experiment [1] stood at 80%; in experiment [2], 0%; in experiment [3] it was 0%; in experiment [6], 0%. Also, the figures for the Activity in experiment [4], in experiment [5] and in experiment [7] were 100%, 11.9% and 100%, respectively. Besides, the survival at 100 µmol/kg in experiment [8] turned out to be 80%.

As to `Cc1cc2c(cc1S(=O)(=O)Oc1cccc(C(=O)N/N=C\c3ccc([N+](=O)[O-])cc3)c1)OCO2`, the inhibition at 150 µM in experiment [1] came out at 3%; in experiment [2], 11.5%; in experiment [3], 81.5%; in experiment [6], 0%. For the same compound, the Activity worked out at 100% in experiment [4], 57.7% in experiment [5] and 69.6% in experiment [7].

`CC(=O)Oc1ccccc1C(=O)O` [ASPIRIN]: the inhibition at 150 µM amounted to 82.7% in experiment [1], 77.7% in experiment [2], 71.6% in experiment [3] and 7.9% in experiment [6]. The results for the Activity in experiment [4], in experiment [5] and in experiment [7] were 74.8%, 10.3% and 17.5%, respectively.

As for `Cc1cc2c(cc1S(=O)(=O)Oc1cccc(C(=O)N/N=C\c3ccc(C#N)cc3)c1)OCO2`, the inhibition at 150 µM in experiment [1] worked out at 2%; in experiment [2], 100%; in experiment [3], 100%; in experiment [6], 32%. Moreover, the Activity in experiment [4] came out at 54.9%; in experiment [5], 58.3%; in experiment [7], 0%.

In the case of `Cc1cc2c(cc1S(=O)(=O)Oc1cccc(C(=O)N/N=C\c3ccc(N)cc3)c1)OCO2`, the inhibition at 150 µM in experiment [1] worked out at 2.2%; in experiment [2], 37.5%; in experiment [3], 80%; in experiment [6] it was 0%. Also, the results for the Activity in experiment [4], in experiment [5] and in experiment [7] were 100%, 58.2% and 49.2%, respectively.

In the case of `Cc1cc2c(cc1S(=O)(=O)Oc1cccc(/C=N/NC(=O)c3ccncc3)c1)OCO2`, the inhibition at 150 µM was found to be 1.3% in experiment [1], 100% in experiment [2], 94.8% in experiment [3] and 22% in experiment [6]. The Activity in experiment [4] was 63.3%; in experiment [5], 58.7%; in experiment [7] it was 0%.

The values above are taken from ChEMBL document CHEMBL1149777, “Synthesis and anti-platelet activity of novel arylsulfonate--acylhydrazone derivatives, designed as antithrombotic candidates” (2008).
